In ChEMBL document CHEMBL1821649, “Synthesis, characterization of some benzazoles bearing pyridine moiety: search for novel anticancer agents” (2011):

Tests used:
Type in all cases: functional
[1] = tested on: KM12; assay: Antitumor activity against human KM12 cells after 48 hrs by SRB assay; conditions: KM12, 48 h
In short: (§1)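 NCI-60 human tumour cell panel run under the National Cancer Institute Drug Evaluation Branch protocol. Compounds passing a single-dose prescreen were retested on all lines at five 10-fold dilutions. Growth was expressed as percent growth of treated cells. Response parameters were GI50 (molar concentration giving 50% growth inhibition), TGI (total growth inhibition) and LC50 (median lethal concentration).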

[2] = tested on: RXF 393; assay: Antitumor activity against human RXF393 cells after 48 hrs by SRB assay; conditions: RXF 393, 48 h; in short: as §1
[3] = tested on: SK-MEL-2; assay: Antitumor activity against human SK-MEL-2 cells after 48 hrs by SRB assay; conditions: SK-MEL-2, 48 h; in short: as §1
[4] = Antitumor activity against human […] cells after 48 hrs by SRB assay; in short: as §1
[5] = tested on: BT-549; assay: Antitumor activity against human BT549 cells after 48 hrs by SRB assay; conditions: BT-549, 48 h; in short: as §1
[6] = tested on: HCC 2998; assay: Antitumor activity against human HCC2998 cells after 48 hrs by SRB assay; conditions: HCC 2998, 48 h; in short: as §1
[7] = tested on: OVCAR-8; assay: Antitumor activity against human OVCAR8 cells after 48 hrs by SRB assay; conditions: OVCAR-8, 48 h; in short: as §1
[8] = tested on: SF-539; assay: Antitumor activity against human SF539 cells after 48 hrs by SRB assay; conditions: SF-539, 48 h; in short: as §1
[9] = tested on: HCT-15; assay: Antitumor activity against human HCT15 cells after 48 hrs by SRB assay; conditions: HCT-15, 48 h; in short: as §1
[10] = tested on: TK-10; assay: Antitumor activity against human TK10 cells after 48 hrs by SRB assay; conditions: TK-10, 48 h
In short: (§2)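 NCI-60 human cancer cell line panel run under the NCI Drug Evaluation Branch protocol. Compounds were first screened at a single dose. Those meeting preset inhibition thresholds were retested at five 10-fold dilutions. Output was percent growth of treated cells, given as % growth inhibition. GI50, TGI and LC50 values were derived from the five-dose data.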

[11] = tested on: SK-MEL-28; assay: Antitumor activity against human SK-MEL-28 cells after 48 hrs by SRB assay; conditions: SK-MEL-28, 48 h; in short: as §1
[12] = tested on: NCI-H522; assay: Antitumor activity against human NCI-H522 cells after 48 hrs by SRB assay; conditions: NCI-H522, 48 h; in short: as §1
[13] = tested on: SK-OV-3; assay: Antitumor activity against human SKOV3 cells after 48 hrs by SRB assay; conditions: SK-OV-3, 48 h; in short: as §1
[14] = tested on: HT-29; assay: Antitumor activity against human HT-29 cells after 48 hrs by SRB assay; conditions: HT-29, 48 h; in short: as §1
[15] = tested on: NCI-H460; assay: Antitumor activity against human NCI-H460 cells after 48 hrs by SRB assay; conditions: NCI-H460, 48 h; in short: as §1
[16] = tested on: NCI-H226; assay: Antitumor activity against human NCI-H226 cells after 48 hrs by SRB assay; conditions: NCI-H226, 48 h; in short: as §1
[17] = tested on: T47D; assay: Antitumor activity against human T47D cells after 48 hrs by SRB assay; in short: as §2
[18] = tested on: UACC-257; assay: Antitumor activity against human UACC257 cells after 48 hrs by SRB assay; conditions: UACC-257, 48 h; in short: as §2
[19] = tested on: IGROV-1; assay: Antitumor activity against human IGROV1 cells after 48 hrs by SRB assay; conditions: IGROV-1, 48 h; in short: as §1
[20] = tested on: A549; assay: Antitumor activity against human A549 cells after 48 hrs by SRB assay; conditions: A549, 48 h; in short: as §1
[21] = tested on: DU-145; assay: Antitumor activity against human DU145 cells after 48 hrs by SRB assay; conditions: DU-145, 48 h; in short: as §1
[22] = tested on: HOP-62; assay: Antitumor activity against human HOP62 cells after 48 hrs by SRB assay; conditions: HOP-62, 48 h; in short: as §1
[23] = Antitumor activity against human Hs 578T cells after 48 hrs by SRB assay; in short: as §1
[24] = tested on: A498; assay: Antitumor activity against human A498 cells after 48 hrs by SRB assay; conditions: A498, 48 h; in short: as §1
[25] = tested on: EKVX; assay: Antitumor activity against human EKVX cells after 48 hrs by SRB assay; in short: as §1
[26] = tested on: UACC-62; assay: Antitumor activity against human UACC62 cells after 48 hrs by SRB assay; conditions: UACC-62, 48 h; in short: as §2
[27] = tested on: OVCAR-4; assay: Antitumor activity against human OVCAR4 cells after 48 hrs by SRB assay; conditions: OVCAR-4, 48 h; in short: as §1
[28] = tested on: COLO 205; assay: Antitumor activity against human COLO205 cells after 48 hrs by SRB assay; conditions: COLO 205, 48 h; in short: as §1
[29] = tested on: SF-295; assay: Antitumor activity against human SF295 cells after 48 hrs by SRB assay; conditions: SF-295, 48 h; in short: as §1
[30] = tested on: SNB-19; assay: Antitumor activity against human SNB19 cells after 48 hrs by SRB assay; conditions: SNB-19, 48 h; in short: as §1
[31] = tested on: OVCAR-3; assay: Antitumor activity against human OVCAR3 cells after 48 hrs by SRB assay; conditions: OVCAR-3, 48 h; in short: as §1
[32] = read-out: LC50 (the source's name)

Compound: COc1ccc(-c2c(C#N)cnc(N)c2-c2nc3cc(C)c(C)cc3[nH]2)cc1
- GI50 [1]: 3.47 µM
- TGI [1]: > 100 µM
- CC50 [1, 32]: > 100 µM
- GI50 [2]: 6.68 µM
- TGI [2]: 20.4 µM
- CC50 [2, 32]: 54.1 µM
- GI50 [3]: 10.8 µM
- LC50 (median lethal concentration) [3]: > 100 µM
- TGI [3]: 98 µM
- GI50 [4]: 9.8 µM
- TGI [4]: 65.7 µM
- CC50 [4, 32]: > 100 µM
- GI50 [5]: 30.6 µM
- TGI [5]: > 100 µM
- CC50 [5, 32]: > 100 µM
- GI50 [6]: 11 µM
- TGI [6]: > 100 µM
- CC50 [6, 32]: > 100 µM
- GI50 [7]: 5.2 µM
- LC50 (median lethal concentration) [7]: > 100 µM
- TGI [7]: 26.8 µM
- GI50 [8]: 11.5 µM
- TGI [8]: 41.9 µM
- CC50 [8, 32]: > 100 µM
- GI50 [9]: 5.81 µM
- TGI [9]: > 100 µM
- CC50 [9, 32]: > 100 µM
- GI50 [10]: 5.94 µM
- TGI [10]: 26.4 µM
- CC50 [10, 32]: 99.6 µM
- GI50 [11]: 17.2 µM
- LC50 (median lethal concentration) [11]: > 100 µM
- TGI [11]: > 100 µM
- LC50 [12]: > 100 µM
- GI50 [13]: 4.84 µM
- LC50 [13]: 59.6 µM
- TGI [13]: 18.4 µM
- GI50 [14]: 4.79 µM
- TGI [14]: > 100 µM
- CC50 [14, 32]: > 100 µM
- GI50 [15]: 18.1 µM
- LC50 (median lethal concentration) [15]: > 100 µM
- TGI [15]: > 100 µM
- GI50 [16]: 16.4 µM
- TGI [16]: > 100 µM
- CC50 [16, 32]: > 100 µM
- GI50 [17]: 15.4 µM
- TGI [17]: > 100 µM
- CC50 [17, 32]: > 100 µM
- GI50 [18]: 52 µM
- LC50 [18]: > 100 µM
- TGI [18]: > 100 µM
- GI50 [19]: 16 µM
- LC50 [19]: > 100 µM
- TGI [19]: > 100 µM
- GI50 [20]: 6.54 µM
- TGI [20]: 72.5 µM
- CC50 [20, 32]: > 100 µM
- GI50 [21]: 6.92 µM
- TGI [21]: 23.8 µM
- CC50 [21, 32]: 61.8 µM
- GI50 [22]: 3.65 µM
- TGI [22]: 14.4 µM
- CC50 [22, 32]: 45.2 µM
- GI50 [23]: 5.87 µM
- TGI [23]: > 100 µM
- CC50 [23, 32]: > 100 µM
- GI50 [24]: 10.7 µM
- TGI [24]: 63.6 µM
- CC50 [24, 32]: > 100 µM
- GI50 [25]: 15.8 µM
- TGI [25]: > 100 µM
- CC50 [25, 32]: > 100 µM
- GI50 [26]: 72.2 µM
- LC50 [26]: > 100 µM
- TGI [26]: > 100 µM
- GI50 [27]: 22.5 µM
- TGI [27]: > 100 µM
- CC50 [27, 32]: > 100 µM
- GI50 [28]: 7.78 µM
- LC50 [28]: > 100 µM
- TGI [28]: 63.7 µM
- GI50 [29]: 6.41 µM
- TGI [29]: 23.4 µM
- CC50 [29, 32]: 68.2 µM
- GI50 [30]: 7.06 µM
- LC50 (median lethal concentration) [30]: > 100 µM
- TGI [30]: 57.1 µM
- GI50 [31]: 14.8 µM
- TGI [31]: 30.4 µM
- CC50 [31, 32]: 62.2 µM
